According to ChEMBL document CHEMBL4052826, “Design and Synthesis of Novel Reactive Oxygen Species Inducers for the Treatment of Pancreatic Ductal Adenocarcinoma” (J Med Chem, 2018):
Activity calls are given as the source filed them. The rule behind the calls is not given here.

How the values were obtained:
MIA PaCa-2 [1] = assay: Induction of unfolded protein response in human MIAPaCa2 cells assessed as upregulation of CHOP expression at 2 uM by Western blot analysis; assay type: functional, cell-based; details: TDE = time-dependent effect
Outline: (§1)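 Immunoblotting. Cells (4×10^5) in 60 mm dishes were treated, lysed 30 min at 4°C and quantified by BCA. 40 μg protein was run on SDS-PAGE and transferred to PVDF. Primary antibodies (1:1000) incubated overnight at 4°C, then Dylight 800 secondary, with fluorescent scanning. Bands were normalized to GAPDH or actin loading controls. Mean ± SD, three independent experiments, Student's t-test.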

BXPC-3 [2] = assay: Induction of unfolded protein response in human BxPC3 cells assessed as upregulation of GRP78 expression at 2 uM by Western blot analysis; assay type: functional, cell-based; details: TDE = time-dependent effect; outline: as §1
MIA PaCa-2 [3] = assay: Induction of reactive oxygen species generation in human MIAPaCa2 cells assessed as upregulation of NQO1 expression at 2 uM after 4 to 24 hrs by Western blot analysis; assay type: functional, cell-based; outline: as §1
MIA PaCa-2 [4] = assay: Antitumor activity against human MIAPaCa2 cells xenografted in NOD/SCID mouse assessed as delay of tumor growth at 5 mg/kg, ip administered 5 times a week until day 44 followed by dose escalation up to 20 mg/kg until day 67; assay type: functional, organism-based
Outline: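 Subcutaneous MIA PaCa-2 flank xenografts in NOD/SCID mice, randomized at 65 mm3. Dosing was 5 mg/kg ip in 5% DMSO/60% propylene glycol/35% saline, five days on and two off, to day 44. Two mice per group then continued with the dose gradually raised to 20 mg/kg until day 67. Tumor volume was taken by caliper and body weight monitored.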

MIA PaCa-2 [5] = assay: Inhibition of mtDNA transcription from HSP1 promoter in human MIAPaCa2 cells at 5 times IC50 after 4 hrs by Bru-seq analysis; assay type: functional, cell-based
Outline: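 Nascent RNA sequencing (Bru-seq): 4×10^6 MIA PaCa-2 cells seeded in 10 cm dishes, treated next day for 4 h with drug or DMSO. Bromouridine (2 mM final) added for the last 30 min. Total RNA taken in TRIZOL; labeled RNA immunocaptured, converted to cDNA libraries and deep sequenced. Signal compared with DMSO-treated cells.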

MIA PaCa-2 [6] = assay: Induction of unfolded protein response in human MIAPaCa2 cells assessed as upregulation of GRP78 expression at 2 uM by Western blot analysis; assay type: functional, cell-based; details: TDE = time-dependent effect; outline: as §1
BXPC-3 [7] = assay: Induction of reactive oxygen species generation in human BxPC3 cells assessed as upregulation of HO-1 expression at 2 uM after 4 to 24 hrs by Western blot analysis; assay type: functional, cell-based; outline: as §1
Mus musculus [8] = assay: Toxicity in NOD/SCID mouse xenografted with human MIAPaCa2 cells assessed as microscopic changes in kidney at 5 mg/kg, ip administered 5 times a week until day 44 by hematoxylin and eosin staining-based inverted microscopic method; assay type: organism-based; details: in vivo
Outline: (§2)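 Necropsy after the 44-day ip course in MIA PaCa-2 xenograft-bearing NOD/SCID mice: heart, kidney, liver, lung, spleen and pancreas fixed in 10% neutral buffered formalin, paraffin-embedded, sectioned and stained with hematoxylin and eosin. Sections examined by inverted microscope at 20X, compared with vehicle-treated animals.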

Mus musculus [9] = assay: Toxicity in NOD/SCID mouse xenografted with human MIAPaCa2 cells assessed as body weight loss at 5 mg/kg, ip administered 5 times a week until day 44; assay type: organism-based; details: in vivo
Outline: (§3)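 Subcutaneous flank MIA PaCa-2 xenografts (2.0×10^6 cells) in 6-week NOD/SCID mice, randomized at 65 mm3 (n=5/group: vehicle or drug). Dosed ip in 5% DMSO/60% propylene glycol/35% saline, five days on/two off, to day 44. Body weight tracked and mice watched for weakness, weight loss or lethargy; mean ± SEM.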

PANC-1 [10] = assay: Induction of unfolded protein response in human PANC1 cells assessed as upregulation of GRP78 expression at 2 uM by Western blot analysis; assay type: functional, cell-based; details: TDE = time-dependent effect
Outline: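 Cells (4×10^5) seeded in 60 mm dishes, cultured in RPMI1640 with 10% FBS, 5% CO2, 37°C, then compound-treated. Lysed 30 min at 4°C, BCA-quantified, 40 μg protein resolved by SDS-PAGE, transferred to PVDF, probed overnight at 4°C with primary antibodies (1:1000; GAPDH or actin loading control), then Dylight 800 secondary; fluorescence scanned. Bands normalized to loading control; mean ± SD, three independent experiments.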

MIA PaCa-2 [11] = assay: Induction of reactive oxygen species generation in human MIAPaCa2 cells at 1.1 to 10 uM after 24 hrs in presence of NAC by H2DCFDA reactivity assay; assay type: functional, cell-based
Outline: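 H2DCFDA assay. Trypsinized MIA PaCa-2 cells in suspension were loaded with 20 μM H2DCFDA for 30 min at 37°C, washed and plated at 20,000/well. After 30 min they were treated with compound at 10, 3.3 or 1.1 μM. Fluorescence was read at 493/523 nm over time. DMSO basal and unstained controls were included. NAC pretreatment, where used, was 5 mM for 30 min. Duplicates, three independent experiments.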

Mus musculus [12] = assay: Induction of reactive oxygen species generation in tumor of NOD/SCID mouse xenografted with MIAPaCa2 cells assessed as upregulation of NQO1 expression at 5 mg/kg, ip administered 5 times a week until day 44 by Western blot method; assay type: functional, organism-based
Mus musculus [13] = assay: Toxicity in NOD/SCID mouse xenografted with human MIAPaCa2 cells assessed as microscopic changes in heart at 5 mg/kg, ip administered 5 times a week until day 44 by hematoxylin and eosin staining-based inverted microscopic method; assay type: organism-based; details: in vivo; outline: as §2
BXPC-3 [14] = assay: Induction of unfolded protein response in human BxPC3 cells assessed as upregulation of CHOP expression at 2 uM by Western blot analysis; assay type: functional, cell-based; details: TDE = time-dependent effect; outline: as §1
Mus musculus [15] = assay: Induction of unfolded protein response in tumor of NOD/SCID mouse xenografted with MIAPaCa2 cells assessed as upregulation of GRP78 expression at 5 mg/kg, ip administered 5 times a week until day 44 by Western blot method; assay type: functional, organism-based
Outline: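 Dosed ip in 5% DMSO/60% propylene glycol/35% saline, five days on/two off, until day 44, versus vehicle. Tumor lysates immunoblotted with primary antibodies, Dylight 800 secondary, fluorescent scan.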

[16] = Induction of compound aggregation
[17] = Selectivity index, ratio of IC50 for HPDEC to IC50 for human MIAPaCa2 cells
Outline: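 The measurement is MTT cytotoxicity (72 h) in HPV16-E6E7-immortalized HPDE cells and in MIA PaCa-2 cells, both grown in RPMI1640 with 10% FBS. Cells were seeded at 3000–8000/well and attached overnight, then treated with serial dilutions (30 nM–10 μM for most lines). MTT (300 μg/mL final) was added for 3 h at 37°C, formazan was dissolved in DMSO and A570 was read. IC50s are mean ± SD of three experiments; the index is their ratio.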

PANC-1 [18] = assay: Induction of reactive oxygen species generation in human PANC1 cells assessed as upregulation of HO-1 expression at 2 uM after 4 to 24 hrs by Western blot analysis; assay type: functional, cell-based; outline: as §1
MIA PaCa-2 [19] = assay: Induction of apoptosis signaling in human MIAPaCa2 cells at 5 times IC50 after 4 hrs by IPA analysis; assay type: functional, cell-based
Mus musculus [20] = assay: Toxicity in NOD/SCID mouse xenografted with human MIAPaCa2 cells assessed as lethargy at 5 mg/kg, ip administered 5 times a week until day 44; assay type: organism-based; details: in vivo; outline: as §3

For `O=C1C(Nc2ccc(-c3ccccc3)cc2)=CC(=O)c2ncncc21`, the Activity (MIA PaCa-2 [1]) was “Tde”, the Activity (BXPC-3 [2]) was “Tde” and the Activity (MIA PaCa-2 [3]) was “inactive”. For the same compound, the Activity (MIA PaCa-2 [4]) was “Active”, the inhibition (MIA PaCa-2 [5]) was “inactive” and the Activity (MIA PaCa-2 [6]) was “Tde”. The Activity (BXPC-3 [7]) was “Active”, the Activity (Mus musculus [8]) was “Non-Toxic” and the Activity (Mus musculus [9]) was “Non-Toxic”. The Activity (PANC-1 [10]) was “Tde”, the Activity (MIA PaCa-2 [11]) was “inactive” and the Activity (Mus musculus [12]) was “Active”. The Activity (Mus musculus [13]) was “Non-Toxic”, the Activity (BXPC-3 [14]) was “Tde” and the Activity (Mus musculus [15]) was “Active”. For the same compound, the Activity [16] was “Active”, the “Ratio IC50” value [17] was 3 and the Activity (PANC-1 [18]) was “inactive”. The Activity (MIA PaCa-2 [19]) was “Active” and the Activity (Mus musculus [20]) was “Non-Toxic”.
